Data published in PMC11904481 (ESMO Open, 2025).
“And” between values parts separate entries of the source, which are not always exact repeats. Equal values may be shown once.

Tested on: patients with locally advanced unresectable or metastatic, relapsed and/or refractory nonhematological malignancies
Assay: Phase I safety: adverse events
Type: in vivo, human
How it was run: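 Adverse events were graded by NCI CTCAE v4.03 across three i.v. schedules of the test compound (0.45-11.3 mg/kg; weekly per 28-day cycle, or days 1, 4, 8 ±11, 15 per 21-day cycle). Special-interest events covered retinal dysfunction symptoms and documented retinal disorders. Clustered signs were grouped as 'infusion reaction'. QTc was calculated with the Fridericia correction.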

[1] = schedule 3 cohort 5, 11.3 mg/kg
[2] = schedule 3 cohort 6, 11.3 mg/kg
[3] = schedules 1/2 cohort 1, 0.45 mg/kg

## O=C1Nc2cc3[nH]nc(-c4ccncc4)c3cc2CN1Cc1ccccc1 [KO-947]
All schedules
  deaths due to treatment-related TEAEs: No deaths
  dose interruptions due to toxicity: 14 patients
  dose reductions due to toxicity: 7 patients
  retinal vein occlusion: no reports
Cycle 1, range, 0-114 days
  median time to resolution of ocular events: 3 days
Schedule 3
  AESI blurred vision: 33%
  grade ≥3 TEAE: infusion-related reaction: 7%
  grade ≥3 TEAE: respiratory tract infection: 7%
  patients discontinued owing to AEs: 15%
  patients with at least one AESI: 82%
  patients with grade ≥3 TEAEs: 67%
  patients with grade ≥3 treatment-related TEAEs: 15%
  treatment-related QTc prolongation: 11%
  treatment-related blurred vision: 33.3% and 33%
  treatment-related dyspepsia: 11%
  treatment-related macular edema: 15%
  treatment-related photopsia: 15%
  treatment-related retinal detachment: 15%
  treatment-related vitreous floaters: 11%
Schedule 3 cohort 1, 3.6 mg/kg
  AESI: Blurred vision: 0 n (%)
  AESI: Detachment of retinal pigment epithelium: 0 n (%)
  AESI: Eye disorders: 2 (67) n (%)
  AESI: Macular edema: 0 n (%)
  AESI: Patients with ≥1 AE: 2 (67) n (%)
  AESI: Photopsia: 0 n (%)
  AESI: Retinal detachment: 0 n (%)
  AESI: Subretinal fluid: 1 (33) n (%)
  AESI: Total number of AEs: 4 n
  AESI: Vitreous floaters: 2 (67) n (%)
  Patients with ≥1 treatment-related TEAE: 2 (67) n (%)
  Total number of treatment-related TEAEs: 11 n
  Treatment-related TEAE: Blurred vision: 0 n (%)
  Treatment-related TEAE: Dermatitis acneiform: 0 n (%)
  Treatment-related TEAE: Diarrhea: 0 n (%)
  Treatment-related TEAE: Dyspepsia: 0 n (%)
  Treatment-related TEAE: Infusion-related reaction: 0 n (%)
  Treatment-related TEAE: Macular edema: 0 n (%)
  Treatment-related TEAE: Photopsia: 0 n (%)
  Treatment-related TEAE: QTc prolongation: 0 n (%)
  Treatment-related TEAE: Retinal detachment: 0 n (%)
  Treatment-related TEAE: Subretinal fluid: 1 (33) n (%)
  Treatment-related TEAE: Vitreous floaters: 2 (67) n (%)
Schedule 3 cohort 2, 4.8 mg/kg
  AESI: Blurred vision: 0 n (%)
  AESI: Detachment of retinal pigment epithelium: 0 n (%)
  AESI: Eye disorders: 2 (67) n (%)
  AESI: Macular edema: 0 n (%)
  AESI: Patients with ≥1 AE: 2 (67) n (%)
  AESI: Photopsia: 0 n (%)
  AESI: Retinal detachment: 1 (33) n (%)
  AESI: Subretinal fluid: 1 (33) n (%)
  AESI: Total number of AEs: 2 n
  AESI: Vitreous floaters: 0 n (%)
  Patients with ≥1 treatment-related TEAE: 3 (100) n (%)
  Total number of treatment-related TEAEs: 9 n
  Treatment-related TEAE: Blurred vision: 0 n (%)
  Treatment-related TEAE: Dermatitis acneiform: 0 n (%)
  Treatment-related TEAE: Diarrhea: 1 (33) n (%)
  Treatment-related TEAE: Dyspepsia: 0 n (%)
  Treatment-related TEAE: Infusion-related reaction: 0 n (%)
  Treatment-related TEAE: Macular edema: 0 n (%)
  Treatment-related TEAE: Photopsia: 0 n (%)
  Treatment-related TEAE: QTc prolongation: 0 n (%)
  Treatment-related TEAE: Retinal detachment: 1 (33) n (%)
  Treatment-related TEAE: Subretinal fluid: 1 (33) n (%)
  Treatment-related TEAE: Vitreous floaters: 0 n (%)
Schedule 3 cohort 3, 6.4 mg/kg
  AESI: Blurred vision: 3 (33) n (%)
  AESI: Detachment of retinal pigment epithelium: 0 n (%)
  AESI: Eye disorders: 7 (78) n (%)
  AESI: Macular edema: 1 (11) n (%)
  AESI: Patients with ≥1 AE: 7 (78) n (%)
  AESI: Photopsia: 1 (11) n (%)
  AESI: Retinal detachment: 1 (11) n (%)
  AESI: Subretinal fluid: 2 (22) n (%)
  AESI: Total number of AEs: 11 n
  AESI: Vitreous floaters: 0 n (%)
  Patients with ≥1 treatment-related TEAE: 8 (89) n (%)
  Total number of treatment-related TEAEs: 19 n
  Treatment-related TEAE: Blurred vision: 3 (33) n (%)
  Treatment-related TEAE: Dermatitis acneiform: 0 n (%)
  Treatment-related TEAE: Diarrhea: 1 (11) n (%)
  Treatment-related TEAE: Dyspepsia: 1 (11) n (%)
  Treatment-related TEAE: Infusion-related reaction: 2 (22) n (%)
  Treatment-related TEAE: Macular edema: 1 (11) n (%)
  Treatment-related TEAE: Photopsia: 1 (11) n (%)
  Treatment-related TEAE: QTc prolongation: 0 n (%)
  Treatment-related TEAE: Retinal detachment: 1 (11) n (%)
  Treatment-related TEAE: Subretinal fluid: 2 (22) n (%)
  Treatment-related TEAE: Vitreous floaters: 0 n (%)
Schedule 3 cohort 4, 7.2 mg/kg
  AESI: Blurred vision: 1 (33) n (%)
  AESI: Detachment of retinal pigment epithelium: 1 (33) n (%)
  AESI: Eye disorders: 3 (100) n (%)
  AESI: Macular edema: 1 (33) n (%)
  AESI: Patients with ≥1 AE: 3 (100) n (%)
  AESI: Photopsia: 1 (33) n (%)
  AESI: Retinal detachment: 1 (33) n (%)
  AESI: Subretinal fluid: 0 n (%)
  AESI: Total number of AEs: 14 n
  AESI: Vitreous floaters: 0 n (%)
  Patients with ≥1 treatment-related TEAE: 3 (100) n (%)
  Total number of treatment-related TEAEs: 38 n
  Treatment-related TEAE: Blurred vision: 1 (33) n (%)
  Treatment-related TEAE: Dermatitis acneiform: 1 (33) n (%)
  Treatment-related TEAE: Diarrhea: 2 (67) n (%)
  Treatment-related TEAE: Dyspepsia: 1 (33) n (%)
  Treatment-related TEAE: Infusion-related reaction: 1 (33) n (%)
  Treatment-related TEAE: Macular edema: 1 (33) n (%)
  Treatment-related TEAE: Photopsia: 1 (33) n (%)
  Treatment-related TEAE: QTc prolongation: 0 n (%)
  Treatment-related TEAE: Retinal detachment: 1 (33) n (%)
  Treatment-related TEAE: Subretinal fluid: 0 n (%)
  Treatment-related TEAE: Vitreous floaters: 0 n (%)
[1]
  AESI: Blurred vision: 4 (67) n (%)
  AESI: Detachment of retinal pigment epithelium: 1 (17) n (%)
  AESI: Eye disorders: 6 (100) n (%)
  AESI: Macular edema: 2 (33) n (%)
  AESI: Patients with ≥1 AE: 6 (100) n (%)
  AESI: Photopsia: 1 (17) n (%)
  AESI: Retinal detachment: 1 (17) n (%)
  AESI: Subretinal fluid: 1 (17) n (%)
  AESI: Total number of AEs: 16 n
  AESI: Vitreous floaters: 1 (17) n (%)
  Patients with ≥1 treatment-related TEAE: 6 (100) n (%)
  Total number of treatment-related TEAEs: 50 n
  Treatment-related TEAE: Blurred vision: 4 (67) n (%)
  Treatment-related TEAE: Dermatitis acneiform: 4 (67) n (%)
  Treatment-related TEAE: Diarrhea: 2 (33) n (%)
  Treatment-related TEAE: Dyspepsia: 1 (17) n (%)
  Treatment-related TEAE: Infusion-related reaction: 2 (33) n (%)
  Treatment-related TEAE: Macular edema: 2 (33) n (%)
  Treatment-related TEAE: Photopsia: 1 (17) n (%)
  Treatment-related TEAE: QTc prolongation: 1 (17) n (%)
  Treatment-related TEAE: Retinal detachment: 1 (17) n (%)
  Treatment-related TEAE: Subretinal fluid: 1 (17) n (%)
  Treatment-related TEAE: Vitreous floaters: 1 (17) n (%)
[2]
  AESI: Blurred vision: 1 (33) n (%)
  AESI: Detachment of retinal pigment epithelium: 1 (33) n (%)
  AESI: Eye disorders: 2 (67) n (%)
  AESI: Macular edema: 0 n (%)
  AESI: Patients with ≥1 AE: 2 (67) n (%)
  AESI: Photopsia: 1 (33) n (%)
  AESI: Retinal detachment: 0 n (%)
  AESI: Subretinal fluid: 1 (33) n (%)
  AESI: Total number of AEs: 3 n
  AESI: Vitreous floaters: 0 n (%)
  Patients with ≥1 treatment-related TEAE: 3 (100) n (%)
  Total number of treatment-related TEAEs: 9 n
  Treatment-related TEAE: Blurred vision: 1 (33) n (%)
  Treatment-related TEAE: Dermatitis acneiform: 1 (33) n (%)
  Treatment-related TEAE: Diarrhea: 0 n (%)
  Treatment-related TEAE: Dyspepsia: 0 n (%)
  Treatment-related TEAE: Infusion-related reaction: 1 (33) n (%)
  Treatment-related TEAE: Macular edema: 0 n (%)
  Treatment-related TEAE: Photopsia: 1 (33) n (%)
  Treatment-related TEAE: QTc prolongation: 2 (67) n (%)
  Treatment-related TEAE: Retinal detachment: 0 n (%)
  Treatment-related TEAE: Subretinal fluid: 1 (33) n (%)
  Treatment-related TEAE: Vitreous floaters: 0 n (%)
Schedule 3 total N = 27
  AESI: Blurred vision: 9 (33) n (%)
  AESI: Eye disorders: 22 (82) n (%)
  AESI: Macular edema: 4 (15) n (%)
  AESI: Patients with ≥1 AE: 22 (82) n (%)
  AESI: Photopsia: 4 (15) n (%)
  AESI: Retinal detachment: 4 (15) n (%)
  AESI: Subretinal fluid: 6 (22) n (%)
  AESI: Total number of AEs: 50 n
  AESI: Vitreous floaters: 3 (11) n (%)
  Patients with ≥1 treatment-related TEAE: 25 (93) n (%)
  Total number of treatment-related TEAEs: 136 n
  Treatment-related TEAE: Blurred vision: 9 (33) n (%)
  Treatment-related TEAE: Dermatitis acneiform: 6 (22) n (%)
  Treatment-related TEAE: Diarrhea: 6 (22) n (%)
  Treatment-related TEAE: Dyspepsia: 3 (11) n (%)
  Treatment-related TEAE: Infusion-related reaction: 6 (22) n (%)
  Treatment-related TEAE: Macular edema: 4 (15) n (%)
  Treatment-related TEAE: Photopsia: 4 (15) n (%)
  Treatment-related TEAE: QTc prolongation: 3 (11) n (%)
  Treatment-related TEAE: Retinal detachment: 4 (15) n (%)
  Treatment-related TEAE: Subretinal fluid: 6 (22) n (%)
  Treatment-related TEAE: Vitreous floaters: 3 (11) n (%)
[3]
  AESI: Blurred vision: 0 n (%)
  AESI: Eye disorders: 0 n (%)
  AESI: Macular edema: 0 n (%)
  AESI: Retinal edema: 0 n (%)
  AESI: Subretinal fluid: 0 n (%)
  AESI: Vitreous floaters: 0 n (%)
  Patients with ≥1 AESI: 0 n (%)
  Patients with ≥1 treatment-related TEAE: 1 (100) n (%)
